Laboratory results published in ChEMBL document CHEMBL4251567 (Eur J Med Chem, 2018).

Experiments:
[1] = molecular target: Histone deacetylase 2 (Homo sapiens) (UniProt Q92769); experiment: Inhibition of HDAC2 in human HeLa-S3 cell lysates assessed as remaining activity at 1 x 10^-6 M preincubated for 15 mins followed by HDAC-Glo substrate addition measured after 30 to 40 mins by […] relative to control
How it was run: (§1)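 Same antibody-capture format as the other class I isoforms. HeLa-S3 lysate added at 100 μg/mL for HDAC1 and HDAC2, 1 h at 4 °C, then washed. Inhibitor in DMSO preincubated 15 min at RT; HDAC-Glo reagent added and luminescence read after 30-40 min. Concentrations are final. Signal corrected against a well without antibody; activity expressed as % of DMSO control.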

[2] = molecular target: Histone deacetylase 1 (Homo sapiens) (UniProt Q13547); experiment: Inhibition of HDAC1 in human HeLa-S3 cell lysates assessed as remaining activity at 1.6 x 10^-5 M preincubated for 15 mins followed by HDAC-Glo substrate addition measured after 30 to 40 mins by […] relative to control
Sequence of Histone deacetylase 1 (Homo sapiens) (Q13547 whole entry): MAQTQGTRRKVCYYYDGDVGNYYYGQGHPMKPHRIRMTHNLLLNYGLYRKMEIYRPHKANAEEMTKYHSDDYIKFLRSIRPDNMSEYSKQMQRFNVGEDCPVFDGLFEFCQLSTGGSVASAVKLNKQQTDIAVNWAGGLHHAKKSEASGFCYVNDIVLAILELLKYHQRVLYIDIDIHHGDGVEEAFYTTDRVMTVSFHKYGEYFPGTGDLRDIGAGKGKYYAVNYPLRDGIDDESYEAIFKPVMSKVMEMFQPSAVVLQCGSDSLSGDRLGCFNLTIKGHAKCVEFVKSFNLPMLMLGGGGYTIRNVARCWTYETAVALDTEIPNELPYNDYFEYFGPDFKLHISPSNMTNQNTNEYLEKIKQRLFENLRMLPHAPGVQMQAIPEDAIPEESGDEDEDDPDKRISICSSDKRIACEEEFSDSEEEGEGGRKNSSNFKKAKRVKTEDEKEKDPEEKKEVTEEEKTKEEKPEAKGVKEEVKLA
How it was run: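 HDAC1 was captured from HeLa-S3 lysate (100 μg/mL) onto wells precoated with anti-HDAC1 antibody (10 μg/mL, carbonate buffer pH 9.4) and milk-blocked, 1 h at 4 °C, then washed. Inhibitor in DMSO was added in HDAC-Glo buffer for 15 min at room temperature. HDAC-Glo reagent was added and luminescence read after 30-40 min. Concentrations are final. No-antibody background subtracted; % of DMSO control.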

[3] = molecular target: Histone deacetylase 3 (Homo sapiens) (UniProt O15379); experiment: Inhibition of HDAC3 in human HeLa-S3 cell lysates assessed as remaining activity at 1 x 10^-6 M preincubated for 15 mins followed by HDAC-Glo substrate addition measured after 30 to 40 mins by […] relative to control
Sequence of Histone deacetylase 3 (Homo sapiens) (O15379 whole entry): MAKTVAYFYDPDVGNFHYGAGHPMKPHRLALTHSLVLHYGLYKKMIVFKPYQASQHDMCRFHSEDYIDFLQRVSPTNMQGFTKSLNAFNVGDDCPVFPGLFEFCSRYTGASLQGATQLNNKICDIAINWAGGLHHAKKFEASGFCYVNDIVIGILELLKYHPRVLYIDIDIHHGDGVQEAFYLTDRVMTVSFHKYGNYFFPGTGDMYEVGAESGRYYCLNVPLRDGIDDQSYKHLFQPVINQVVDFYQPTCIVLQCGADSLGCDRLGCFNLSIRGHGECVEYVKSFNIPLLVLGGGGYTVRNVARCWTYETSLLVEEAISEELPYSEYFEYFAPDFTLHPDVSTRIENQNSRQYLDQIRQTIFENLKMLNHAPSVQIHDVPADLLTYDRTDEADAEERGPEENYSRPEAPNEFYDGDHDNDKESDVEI
How it was run: (§2)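 Antibody-capture (ELISA-type) assay: HDAC antibody coated in carbonate/bicarbonate buffer pH 9.4, wells blocked with 5% milk in TBST. HeLa-S3 lysate added at 1 mg/mL for HDAC3, 1 h at 4 °C, then washed. Inhibitor in DMSO preincubated 15 min at RT in HDAC-Glo buffer. HDAC-Glo reagent added, luminescence read after 30-40 min. Concentrations are final. Background = no-antibody well; activity given as % of DMSO control.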

[4] = molecular target: Histone deacetylase 3 (Homo sapiens) (UniProt O15379); experiment: Inhibition of HDAC3 in human HeLa-S3 cell lysates assessed as remaining activity at 8 x 10^-6 M preincubated for 15 mins followed by HDAC-Glo substrate addition measured after 30 to 40 mins by […] relative to control; how it was run: as §2
[5] = molecular target: Histone deacetylase 3 (Homo sapiens) (UniProt O15379); experiment: Inhibition of HDAC3 in human HeLa-S3 cell lysates assessed as remaining activity at 2 x 10^-6 M preincubated for 15 mins followed by HDAC-Glo substrate addition measured after 30 to 40 mins by […] relative to control; how it was run: as §2
[6] = molecular target: Histone deacetylase 3 (Homo sapiens) (UniProt O15379); experiment: Inhibition of HDAC3 in human HeLa-S3 cell lysates assessed as remaining activity at 1.6 x 10^-5 M preincubated for 15 mins followed by HDAC-Glo substrate addition measured after 30 to 40 mins by […] relative to control; how it was run: as §2
[7] = molecular target: Histone deacetylase 2 (Homo sapiens) (UniProt Q92769); experiment: Inhibition of HDAC2 in human HeLa-S3 cell lysates assessed as remaining activity at 8 x 10^-6 M preincubated for 15 mins followed by HDAC-Glo substrate addition measured after 30 to 40 mins by […] relative to control; how it was run: as §1
[8] = molecular target: Histone deacetylase 2 (Homo sapiens) (UniProt Q92769); experiment: Inhibition of HDAC2 in human HeLa-S3 cell lysates assessed as remaining activity at 5 uM preincubated for 15 mins followed by HDAC-Glo substrate addition measured after 30 to 40 mins by […] relative to control; how it was run: as §1
[9] = molecular target: T1, Protein deacetylase HDAC6 (Homo sapiens) (UniProt Q9UBN7); experiment: Inhibition of HDAC6 in human HeLa-S3 cell lysates assessed as remaining activity at 5 uM preincubated for 15 mins followed by HDAC-Glo substrate addition measured after 30 to 40 mins by […] relative to control
T1 sequence (whole entry): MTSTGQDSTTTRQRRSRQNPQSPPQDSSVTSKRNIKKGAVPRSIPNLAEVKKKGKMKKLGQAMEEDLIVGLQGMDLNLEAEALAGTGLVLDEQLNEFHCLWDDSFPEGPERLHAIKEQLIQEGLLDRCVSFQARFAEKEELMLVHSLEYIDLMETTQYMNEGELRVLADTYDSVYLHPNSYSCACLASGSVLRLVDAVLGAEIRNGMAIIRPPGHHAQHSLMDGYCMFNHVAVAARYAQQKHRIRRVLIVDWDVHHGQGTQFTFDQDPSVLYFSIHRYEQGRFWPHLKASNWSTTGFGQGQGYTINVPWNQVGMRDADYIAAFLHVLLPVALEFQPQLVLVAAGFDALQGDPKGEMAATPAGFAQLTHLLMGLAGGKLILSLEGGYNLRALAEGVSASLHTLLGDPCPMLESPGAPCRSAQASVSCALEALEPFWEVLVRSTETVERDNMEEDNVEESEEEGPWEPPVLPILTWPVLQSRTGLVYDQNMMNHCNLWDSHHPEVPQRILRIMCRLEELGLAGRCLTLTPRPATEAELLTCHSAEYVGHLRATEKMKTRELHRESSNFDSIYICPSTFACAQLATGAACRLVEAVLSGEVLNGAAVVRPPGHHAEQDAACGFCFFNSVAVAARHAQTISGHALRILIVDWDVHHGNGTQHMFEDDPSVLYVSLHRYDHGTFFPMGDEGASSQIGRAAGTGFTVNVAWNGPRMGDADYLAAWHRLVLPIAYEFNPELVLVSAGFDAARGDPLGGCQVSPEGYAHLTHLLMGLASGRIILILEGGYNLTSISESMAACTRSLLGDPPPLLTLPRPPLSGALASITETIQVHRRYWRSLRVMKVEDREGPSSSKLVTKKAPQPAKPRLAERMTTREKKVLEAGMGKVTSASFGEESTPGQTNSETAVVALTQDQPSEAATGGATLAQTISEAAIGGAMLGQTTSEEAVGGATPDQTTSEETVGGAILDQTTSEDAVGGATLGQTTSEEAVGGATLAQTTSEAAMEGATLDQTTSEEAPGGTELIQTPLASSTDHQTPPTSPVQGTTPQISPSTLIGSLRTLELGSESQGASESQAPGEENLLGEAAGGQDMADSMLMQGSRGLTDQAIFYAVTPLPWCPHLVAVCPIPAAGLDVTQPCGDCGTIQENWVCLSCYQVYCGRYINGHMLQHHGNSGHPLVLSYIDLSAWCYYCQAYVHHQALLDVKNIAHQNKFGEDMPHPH
How it was run: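 HDAC6 captured on an anti-HDAC6 antibody-coated plate (2 μg/mL, pH 9.4 carbonate buffer, milk-blocked). HeLa-S3 lysate loaded at 1 mg/mL, 1 h at 4 °C, then washed. 15 min RT preincubation with inhibitor in DMSO; HDAC-Glo reagent added, luminescence read at 30-40 min. Concentrations are final. Background = no-antibody well; values are % activity versus DMSO control.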

[10] = molecular target: Histone deacetylase 3 (Homo sapiens) (UniProt O15379); experiment: Inhibition of HDAC3 in human HeLa-S3 cell lysates assessed as remaining activity at 1.25 uM preincubated for 15 mins followed by HDAC-Glo substrate addition measured after 30 to 40 mins by […] relative to control; how it was run: as §2

Sequence of Histone deacetylase 2 (Homo sapiens) (Q92769 whole entry, canonical isoform): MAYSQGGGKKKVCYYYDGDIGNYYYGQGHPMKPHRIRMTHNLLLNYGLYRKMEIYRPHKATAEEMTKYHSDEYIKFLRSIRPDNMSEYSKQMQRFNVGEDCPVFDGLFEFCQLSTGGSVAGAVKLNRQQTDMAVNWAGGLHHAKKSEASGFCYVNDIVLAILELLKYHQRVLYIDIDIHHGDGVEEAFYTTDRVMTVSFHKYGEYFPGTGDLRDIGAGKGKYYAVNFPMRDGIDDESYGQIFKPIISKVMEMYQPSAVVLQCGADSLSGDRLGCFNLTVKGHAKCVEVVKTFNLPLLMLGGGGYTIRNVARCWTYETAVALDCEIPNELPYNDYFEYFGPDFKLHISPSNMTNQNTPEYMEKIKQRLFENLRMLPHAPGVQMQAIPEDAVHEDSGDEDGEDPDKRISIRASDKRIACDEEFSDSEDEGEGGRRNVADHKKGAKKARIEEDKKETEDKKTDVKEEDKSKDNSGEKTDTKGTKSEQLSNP

CCC(CCCC(=O)Nc1ccccc1)CCC(=O)NO (stereo not given)
Activity [1]: 86%
Activity [2]: 19%
Activity [3]: 83%
Activity [4]: 52%
Activity [5]: 71%
Activity [6]: 17%
Activity [7]: 34%

O=C(CCC(CCCC(=O)Nc1ccccc1)Cc1ccccc1)NO (racemic)
Activity [8]: 92%
Activity [9]: 2.9%

CCCCCCC(CCCC(=O)Nc1ccccc1)CCC(=O)NO (stereo not given)
Activity [10]: 100%
